Laboratory results: ChEMBL document CHEMBL1141164, “Design and synthesis of a series of melamine-based nitroheterocycles with activity against Trypanosomatid parasites” (J Med Chem, 2005)
Several values for one entry are separate records, joined by “and”; a condition that tells them apart may be missing. Equal entries are not always repeated.

Legend:
[1] = tested on: Trypanosoma brucei brucei; test: In vitro inhibitory concentration against blood stream Trypanosoma brucei brucei AT1 wild type incubated for 72 h at 37 degree C; assay type: functional, organism-based
How it was run: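 Wild-type T. b. brucei trypomastigotes, tested alongside the P2 knockout (TbAT1-/-). Alamar Blue viability assay used to derive IC50 values.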

[2] = tested on: Trypanosoma brucei; test: Inhibitory concentration against RAD51-/- mutant Trypanosoma brucei
[3] = tested on: L6; test: Concentration causing cytotoxicity to 50% of L-6 rat skeletal myoblasts; assay type: functional, cell-based
How it was run: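 L-6 rat skeletal myoblasts run in the same Alamar Blue assay as the trypanosome screen. Serial dilutions spanning 90 to 0.123 μg/mL, 72 h at 37 °C under 5% CO2, then Alamar Blue for a further 2–4 h. Fluorescence read at ex 536/em 588 nm and expressed as % of control to give IC50.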

[4] = tested on: Trypanosoma brucei rhodesiense; test: Inhibitory concentration in vitro against blood stream Trypanosoma brucei rhodesiense incubated for 72 hr at 37 degree C; assay type: functional, organism-based
How it was run: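 T. b. rhodesiense STIB900 trypomastigotes, a 1982 human isolate from Tanzania, grown in minimum essential medium with 2-mercaptoethanol and 15% heat-inactivated horse serum. Drug dilutions 90 to 0.123 μg/mL, 72 h at 37 °C, 5% CO2.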

[5] = tested on: Trypanosoma cruzi; test: In vitro inhibitory concentration against intracellular amastigotes of Trypanosoma cruzi in rat skeletal myoblasts incubated for 37 degree C for 4 days; assay type: functional, organism-based; conditions: 96 h
How it was run: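 L-6 myoblasts seeded at 2000 cells/well in RPMI 1640 with 10% FBS and 2 mM L-glutamine. After 24 h, 5000 T. cruzi Tulahuen C2C4 (LacZ) trypomastigotes added with serial drug dilution. Incubated 4 days at 37 °C in 5% CO2, then CPRG/Nonidet added.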

[6] = tested on: Trypanosoma brucei; test: Inhibitory concentration against wild-type (427) Trypanosoma brucei; assay type: functional, organism-based
[7] = tested on: Leishmania donovani; test: Inhibitory concentration in vitro against intracellular amastigotes of Leishmania donovani in mouse peritoneal macrophages incubated for 96 hr at 27 degree C
[8] = tested on: Leishmania donovani; test: Inhibitory concentration in vitro against intracellular amastigotes of Leishmania donovani in mouse peritoneal macrophages incubated for 96 hr at […]; tox is toxic to macrophages
[9] = tested on: Trypanosoma brucei brucei; test: In vitro inhibitory concentration against blood stream Trypanosoma brucei brucei AT1 knockout mutant with a non functional P2 transporter incubated for 72 h at 37 degree C; assay type: organism-based
How it was run: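 Bloodstream T. b. brucei trypomastigotes, wild type or P2 transporter knockout (TbAT1-/-), were tested side by side. Viability was read by Alamar Blue fluorescence and IC50 values were determined.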

[10] = target: T1, Nucleoside transporter 2 (Trypanosoma brucei brucei) (UniProt Q9U763); test: In vitro inhibitory concentration against P2 aminopurine transporter of Trypanosoma brucei brucei 427 adenosine (0.5 uM) uptake in presence of 1 mM inosine
T1 sequence (whole entry): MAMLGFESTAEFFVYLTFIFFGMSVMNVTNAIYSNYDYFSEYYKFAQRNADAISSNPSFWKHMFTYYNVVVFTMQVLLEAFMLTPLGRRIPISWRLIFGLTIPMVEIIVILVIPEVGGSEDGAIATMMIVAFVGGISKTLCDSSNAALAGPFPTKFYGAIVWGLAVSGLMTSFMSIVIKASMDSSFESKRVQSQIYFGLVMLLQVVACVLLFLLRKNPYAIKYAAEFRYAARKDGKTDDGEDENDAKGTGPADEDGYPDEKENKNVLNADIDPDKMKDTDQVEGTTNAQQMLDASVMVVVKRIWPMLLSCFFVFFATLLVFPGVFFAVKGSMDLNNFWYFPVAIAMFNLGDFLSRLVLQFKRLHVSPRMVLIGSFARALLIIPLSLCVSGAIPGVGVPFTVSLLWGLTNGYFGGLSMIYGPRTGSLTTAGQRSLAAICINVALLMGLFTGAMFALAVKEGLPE
How it was run: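 Blood-purified T. b. brucei 427 held on ice in Carter's buffered saline. Uptake of radiolabeled adenosine fixed at 0.5 μM via P2, measured with 1 mM inosine present to block P1, by centrifugation through oil over a range of inhibitor concentrations. IC50 obtained by plotting inhibition against inhibitor concentration.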

[11] = tested on: Mus musculus; test: In vivo antitrypanosomal activity at a dose of 4*20 mg/kg, i.p., in mice infected with Trypanosoma brucei brucei STIB 795 strain, measured as survival days (control 7 days); assay type: functional
[12] = tested on: Mus musculus; test: In vivo antitrypanosomal activity at a dose of 4*20 mg/kg, i.p., in mice infected with Trypanosoma brucei brucei STIB 795 strain; 0/4; assay type: functional
[13] = tested on: Mus musculus; test: In vivo antitrypanosomal activity at a dose of 4*5 mg/kg, i.p., in mice infected with Trypanosoma brucei brucei STIB 795 strain, measured as survival days (control 7 days); assay type: functional
[14] = tested on: Mus musculus; test: In vivo antitrypanosomal activity at a dose of 4*20 mg/kg, i.p., in mice infected with Trypanosoma brucei rhodesiense STIB 900 strain, measured as cured/infected; 0/4; assay type: functional
[15] = tested on: Mus musculus; test: In vivo antitrypanosomal activity at a dose of 4*20 mg/kg, i.p., in mice infected with Trypanosoma brucei rhodesiense STIB 900 strain, measured as survival days (control 7 days); ND is not determined; assay type: functional
[16] = tested on: Mus musculus; test: In vivo antitrypanosomal activity at a dose of 4*5 mg/kg, i.p., in mice infected with Trypanosoma brucei brucei STIB 795 strain; 4/4; assay type: functional
[17] = tested on: Trypanosoma cruzi; test: In vivo activity at a dose of 45 mg/kg, p.o., for 5 doses in rodent model with Trypanosoma cruzi, measured as survival days (control 13 days); conditions: route oral
[18] = tested on: Trypanosoma cruzi; test: In vivo percent inhibition of compound at a dose of 45 mg/kg, p.o., for 5 doses in rodent model with Trypanosoma cruzi [ND = not determined]; conditions: po
[19] = tested on: Mus musculus; test: In vivo antitrypanosomal activity at a dose of 4*20 mg/kg, i.p., in mice infected with Trypanosoma brucei rhodesiense STIB 900 strain, measured as survival days (control 7 days); assay type: functional
[20] = tested on: Trypanosoma cruzi; test: In vivo activity at a dose of 50 mg/kg, i.p., for 5 doses in mice infected with Trypanosoma cruzi, measured as survival days (control 13 days)
[21] = tested on: Mus musculus; test: In vivo antitrypanosomal activity at a dose of 4*20 mg/kg, i.p., in mice infected with Trypanosoma brucei brucei STIB 795 strain; 4/4; assay type: functional
[22] = tested on: Trypanosoma cruzi; test: In vivo activity at a dose of 50 mg/kg, i.p., for 5 doses in mice infected with Trypanosoma cruzi, measured as survival days (control 13 days); conditions: ip, 312 h
[23] = tested on: Mus musculus; test: In vivo antitrypanosomal activity at a dose of 4*20 mg/kg, i.p., in mice infected with Trypanosoma brucei rhodesiense STIB 900 strain; 2/4; assay type: functional
[24] = tested on: Mus musculus; test: In vivo antitrypanosomal activity at a dose of 4*8 mg/kg, i.p., in mice infected with Trypanosoma brucei rhodesiense STIB 900 strain, measured as survival days (control 7 days); ND is not determined; assay type: functional
[25] = tested on: Mus musculus; test: In vivo antitrypanosomal activity at a dose of 4*1 mg/kg, i.p., in mice infected with Trypanosoma brucei brucei STIB 795 strain, measured as survival days (control 7 days); assay type: functional
[26] = tested on: Mus musculus; test: In vivo antitrypanosomal activity at a dose of 4*1 mg/kg, i.p., in mice infected with Trypanosoma brucei rhodesiense STIB 900 strain, measured as survival days (control 7 days); ND is not determined; assay type: functional
[27] = tested on: Mus musculus; test: In vivo antitrypanosomal activity at a dose of 4*8 mg/kg, i.p., in mice infected with Trypanosoma brucei rhodesiense STIB 900 strain, measured as cured/infected; 4/4; assay type: functional
[28] = tested on: Mus musculus; test: In vivo antitrypanosomal activity at a dose of 4*1 mg/kg, i.p., in mice infected with Trypanosoma brucei rhodesiense STIB 900 strain, measured as cured/infected; 0/4; assay type: functional
[29] = tested on: Mus musculus; test: In vivo antitrypanosomal activity at a dose of 4*1 mg/kg, i.p., in mice infected with Trypanosoma brucei brucei STIB 795 strain; 2/4; assay type: functional
[30] = tested on: Trypanosoma cruzi; test: In vivo activity at a dose of 15 mg/kg, i.p., for 5 doses in rodent model with Trypanosoma cruzi, measured as survival days (control 13 days); conditions: route intraperitoneal
[31] = tested on: Mus musculus; test: In vivo antitrypanosomal activity at a dose of 4*20 mg/kg, i.p., in mice infected with Trypanosoma brucei rhodesiense STIB 900 strain; 0/4; assay type: functional
[32] = tested on: Trypanosoma cruzi; test: In vivo activity at a dose of 25 mg/kg, i.p., for 5 doses in rodent model with Trypanosoma cruzi, measured as survival days (control 13 days); conditions: route intraperitoneal
[33] = tested on: Mus musculus; test: In vivo antitrypanosomal activity at a dose of 4*20 mg/kg, i.p., in mice infected with Trypanosoma brucei rhodesiense STIB 900 strain; 1/4; assay type: functional
[34] = tested on: Mus musculus; test: In vivo antitrypanosomal activity at a dose of 4*20 mg/kg, i.p., in mice infected with Trypanosoma brucei rhodesiense STIB 900 strain, measured as survival days (control 6.5 days); assay type: functional

Compound | IC50 [1] [µM] | IC50 [3] [µM] | IC50 [4] [µM] | IC50 [5] [µM] | IC50 [8] | IC50 [9] [µM] | IC50 [10] [µM] | other results
CC1CS(=O)(=O)CCN1/N=C/c1ccc([N+](=O)[O-])o1 (stereo not given) [NIFURTIMOX] | 5.6 | 68 | 1.5 | 1.5 | – | – | – | IC50 [2]: 4.3 µM; IC50 [6]: 4.1 µM and 11.4 µM; IC50 [7]: 68 µM
O=[N+]([O-])c1ccc(/C=N/O)o1 [NIFUROXIME] | 1.18 | 40 | 0.68 | – | Toxic | 1.26 | 300 | –
N#Cc1ccc(/C=N/Nc2nc(N)nc(N)n2)o1 | – | – | 46.3 | 122 | – | – | – | –
Nc1nc(N)nc(N/N=C/c2ccccc2[N+](=O)[O-])n1 | > 75 | – | 36.5 | 328 | – | – | – | –
CNc1nc(NC)nc(N/N=C/c2ccc([N+](=O)[O-])o2)n1 | – | 44.1 | 0.01 | 0.24 | – | – | – | Survival [11]: 5.25 days; Cured/Infected [12]: 0; IC50 [7]: 3.14 µM
Nc1nc(N)nc(N/N=C/c2cccc([N+](=O)[O-])c2)n1 | > 75 | – | 52.9 | 328 | – | – | – | –
N=C(N)c1ccc(OCCCCCOc2ccc(C(=N)N)cc2)cc1 [PENTAMIDINE] | – | – | – | – | – | – | – | Survival [13]: >60 days; Cured/Infected [14]: 0; Survival [15]: 42.75 days; Cured/Infected [16]: 4
NNc1nc(N)nc(N)n1 | > 200 | – | – | – | – | > 200 | 11.9 | –
O=C(Cn1ccnc1[N+](=O)[O-])NCc1ccccc1 [BENZNIDAZOLE] | – | – | – | – | – | – | – | IC50 [2]: 114 µM; Survival [17]: >30 days; IC50 ([6]; Trypanosoma brucei): 116 µM; inhibition in vivo at 45 mg/kg [18]: 100%
Nc1nc(N)nc(N/N=C/c2ccco2)n1 | 16.5 | > 400 | 12.9 | > 400 | Toxic | 29.3 | 15.9 | –
CNc1nc(N)nc(N/N=C/c2ccc([N+](=O)[O-])o2)n1 | 0.13 | 48.9 | 0.018 | 0.39 | – | 0.06 | – | Survival [19]: >38.5 days; Survival [20]: 13 days; Survival [11]: >60 days; IC50 [2]: 0.07 µM; Cured/Infected [21]: 4; IC50 [6]: 0.08 µM; IC50 ([6]; Trypanosoma brucei): 0.08 µM; inhibition in vivo at 50 mg/kg [22]: 27.8%; Cured/Infected [23]: 2; IC50 [7]: 0.75 µM
Nc1nc(N)nc(Nc2ccc([As]3SCC(CO)S3)cc2)n1 (stereo not given) [MELARSOPROL] | 0.053 | – | 0.006 | 0.006 | – | 0.12 | 1.2 | Survival [24]: >60 days; Survival [25]: >60 days; Survival [26]: 21.25 days; Cured/Infected [27]: 4; Cured/Infected [28]: 0; IC50 [7]: 7.8 µM; Cured/Infected [29]: 2
CN(C)c1nc(N/N=C/c2ccc([N+](=O)[O-])o2)nc(N(C)C)n1 | 0.2 | 18.7 | 0.003 | 0.38 | Toxic | 0.3 | 129 | Survival [19]: 7.25 days; Survival [30]: 12.8 days; Cured/Infected [31]: 0
N/N=C/c1ccc([N+](=O)[O-])o1 | 23.5 | 20 | 2.3 | – | Toxic | 13.5 | 404 | –
Nc1nc(N)nc(N/N=C/c2ccc([N+](=O)[O-])cc2)n1 | > 75 | – | 29.9 | 91.5 | – | – | – | –
Nc1nc(N)nc(N/N=C/c2ccc([N+](=O)[O-])s2)n1 | 0.85 | 11.8 | 0.24 | 2.6 | Toxic | 1.52 | 1.9 | –
Nc1nc(N)nc(N/N=C/c2cccs2)n1 | 89 | 78.2 | 10.2 | 85.8 | Toxic | 170 | 4.9 | –
Nc1nc(N)nc(N/N=C/c2ccc([N+](=O)[O-])o2)n1 | 0.23 | 183 | 0.025 | 2.1 | – | 0.38 | 22.9 | Survival [11]: >60 days; IC50 [2]: 0.1 µM; Cured/Infected [21]: 4; Survival [32]: 13 days; IC50 [6]: 0.08 µM; IC50 ([6]; Trypanosoma brucei): 0.08 µM; Cured/Infected [33]: 1; Survival [34]: 35.25 days; IC50 [7]: > 12.5 µM
